Measurements taken from ChEMBL document CHEMBL2046381, “Defining the mechanism of action and enzymatic selectivity of psammaplin A against its epigenetic targets” (J Med Chem, 2012).
Active and inactive are the calls of the source. No cut-off for these calls is given here.

Key:
MCF7 [1] = assay: Inhibition of Class 1 histone deacetylase in human MCF7 cells assessed as up-regulation of p21 protein level at 5 uM after 24 hrs by Western blot analysis; type: cell-based
Method in brief: (§1)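 MCF7 cells (5 × 10^6 per T75 flask) treated 24 h, harvested by trypsinization, lysed in RIPA on ice; 50 μg total protein resolved on 12% SDS-PAGE, transferred to nitrocellulose and probed for histone, acetylated histone, tubulin, acetylated tubulin, p21 and actin. Untreated cells as negative control.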

[2] = target: T1, Protein deacetylase HDAC6 (Homo sapiens) (UniProt Q9UBN7); assay: Inhibition of HDAC6 in human MCF7 cells assessed as change in tubulin acetylation level at 5 uM after 24 hrs by Western blot analysis; type: cell-based; method in brief: as §1
T1 sequence (whole entry): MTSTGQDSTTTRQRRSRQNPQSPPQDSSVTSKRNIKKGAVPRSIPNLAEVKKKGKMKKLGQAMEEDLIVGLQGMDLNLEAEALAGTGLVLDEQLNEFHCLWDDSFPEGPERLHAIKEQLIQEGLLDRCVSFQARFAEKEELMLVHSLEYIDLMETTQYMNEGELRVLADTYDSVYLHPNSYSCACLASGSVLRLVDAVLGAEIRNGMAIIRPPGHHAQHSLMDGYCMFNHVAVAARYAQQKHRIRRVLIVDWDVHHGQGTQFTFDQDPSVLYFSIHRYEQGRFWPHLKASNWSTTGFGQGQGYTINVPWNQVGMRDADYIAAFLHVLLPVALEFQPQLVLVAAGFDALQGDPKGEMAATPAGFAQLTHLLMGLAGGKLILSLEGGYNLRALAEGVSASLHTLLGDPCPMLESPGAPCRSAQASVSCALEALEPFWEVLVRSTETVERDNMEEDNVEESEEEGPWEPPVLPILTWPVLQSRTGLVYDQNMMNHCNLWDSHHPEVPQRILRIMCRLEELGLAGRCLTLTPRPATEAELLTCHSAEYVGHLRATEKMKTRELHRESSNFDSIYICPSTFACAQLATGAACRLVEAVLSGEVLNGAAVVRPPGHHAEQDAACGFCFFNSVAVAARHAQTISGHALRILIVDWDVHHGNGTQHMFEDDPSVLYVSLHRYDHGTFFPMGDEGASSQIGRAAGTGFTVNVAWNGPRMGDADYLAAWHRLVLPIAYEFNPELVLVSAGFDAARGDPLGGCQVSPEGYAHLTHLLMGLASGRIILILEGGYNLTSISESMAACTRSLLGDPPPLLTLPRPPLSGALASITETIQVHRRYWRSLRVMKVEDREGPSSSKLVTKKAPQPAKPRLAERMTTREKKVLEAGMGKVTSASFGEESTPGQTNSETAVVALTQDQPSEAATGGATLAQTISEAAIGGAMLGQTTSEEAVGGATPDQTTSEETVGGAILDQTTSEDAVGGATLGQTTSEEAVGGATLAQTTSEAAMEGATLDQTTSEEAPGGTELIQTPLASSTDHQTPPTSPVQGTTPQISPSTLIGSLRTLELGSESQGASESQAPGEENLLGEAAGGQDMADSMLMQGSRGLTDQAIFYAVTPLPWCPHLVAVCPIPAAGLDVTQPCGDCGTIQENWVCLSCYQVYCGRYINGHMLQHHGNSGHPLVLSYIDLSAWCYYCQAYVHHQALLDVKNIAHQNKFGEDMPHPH

Bacteria [3] = assay: Inhibition of bacterial DNA cytosine-C5 methyltransferase, M.SssI at 50 uM
Method in brief: (§2)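 One unit M.SssI with 1 μg bacteriophage λ DNA in NEBuffer2 (pH 7.9, 1 mM DTT) plus 160 μM SAM, ±inhibitor, 2 h at 37 °C; heat-inactivated 65 °C 20 min. Methylation read by BstUI digestion (10 units, 1 h 60 °C) and 1.5% agarose gel electrophoresis; run four times with positive and negative controls.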

A549 = assay: Growth inhibition of human A549 cells after 96 hrs by sulphorhodamine B assay; type: functional; details: A549, 96 h
Method in brief: (§3)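 SRB growth assay; MCF7 and WI38 seeded 4000 cells/well, A549 2000 cells/well, attached overnight, then exposed to freshly made drug solutions (0.1 to 50 μM) for 96 h. Fixed with cold 10% TCA, stained with 0.4% SRB; absorbance at 540 nm as percent of untreated control, IC50 from mean absorbance.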

Bacteria [4] = assay: Inhibition of bacterial DNA cytosine-C5 methyltransferase, M.SssI at 5 uM; method in brief: as §2
[5] = target: DNA (cytosine-5)-methyltransferase 1 (Homo sapiens, UniProt P26358); assay: Inhibition of semi-purified DNMT1
Chain of DNA (cytosine-5)-methyltransferase 1 (P26358 whole entry): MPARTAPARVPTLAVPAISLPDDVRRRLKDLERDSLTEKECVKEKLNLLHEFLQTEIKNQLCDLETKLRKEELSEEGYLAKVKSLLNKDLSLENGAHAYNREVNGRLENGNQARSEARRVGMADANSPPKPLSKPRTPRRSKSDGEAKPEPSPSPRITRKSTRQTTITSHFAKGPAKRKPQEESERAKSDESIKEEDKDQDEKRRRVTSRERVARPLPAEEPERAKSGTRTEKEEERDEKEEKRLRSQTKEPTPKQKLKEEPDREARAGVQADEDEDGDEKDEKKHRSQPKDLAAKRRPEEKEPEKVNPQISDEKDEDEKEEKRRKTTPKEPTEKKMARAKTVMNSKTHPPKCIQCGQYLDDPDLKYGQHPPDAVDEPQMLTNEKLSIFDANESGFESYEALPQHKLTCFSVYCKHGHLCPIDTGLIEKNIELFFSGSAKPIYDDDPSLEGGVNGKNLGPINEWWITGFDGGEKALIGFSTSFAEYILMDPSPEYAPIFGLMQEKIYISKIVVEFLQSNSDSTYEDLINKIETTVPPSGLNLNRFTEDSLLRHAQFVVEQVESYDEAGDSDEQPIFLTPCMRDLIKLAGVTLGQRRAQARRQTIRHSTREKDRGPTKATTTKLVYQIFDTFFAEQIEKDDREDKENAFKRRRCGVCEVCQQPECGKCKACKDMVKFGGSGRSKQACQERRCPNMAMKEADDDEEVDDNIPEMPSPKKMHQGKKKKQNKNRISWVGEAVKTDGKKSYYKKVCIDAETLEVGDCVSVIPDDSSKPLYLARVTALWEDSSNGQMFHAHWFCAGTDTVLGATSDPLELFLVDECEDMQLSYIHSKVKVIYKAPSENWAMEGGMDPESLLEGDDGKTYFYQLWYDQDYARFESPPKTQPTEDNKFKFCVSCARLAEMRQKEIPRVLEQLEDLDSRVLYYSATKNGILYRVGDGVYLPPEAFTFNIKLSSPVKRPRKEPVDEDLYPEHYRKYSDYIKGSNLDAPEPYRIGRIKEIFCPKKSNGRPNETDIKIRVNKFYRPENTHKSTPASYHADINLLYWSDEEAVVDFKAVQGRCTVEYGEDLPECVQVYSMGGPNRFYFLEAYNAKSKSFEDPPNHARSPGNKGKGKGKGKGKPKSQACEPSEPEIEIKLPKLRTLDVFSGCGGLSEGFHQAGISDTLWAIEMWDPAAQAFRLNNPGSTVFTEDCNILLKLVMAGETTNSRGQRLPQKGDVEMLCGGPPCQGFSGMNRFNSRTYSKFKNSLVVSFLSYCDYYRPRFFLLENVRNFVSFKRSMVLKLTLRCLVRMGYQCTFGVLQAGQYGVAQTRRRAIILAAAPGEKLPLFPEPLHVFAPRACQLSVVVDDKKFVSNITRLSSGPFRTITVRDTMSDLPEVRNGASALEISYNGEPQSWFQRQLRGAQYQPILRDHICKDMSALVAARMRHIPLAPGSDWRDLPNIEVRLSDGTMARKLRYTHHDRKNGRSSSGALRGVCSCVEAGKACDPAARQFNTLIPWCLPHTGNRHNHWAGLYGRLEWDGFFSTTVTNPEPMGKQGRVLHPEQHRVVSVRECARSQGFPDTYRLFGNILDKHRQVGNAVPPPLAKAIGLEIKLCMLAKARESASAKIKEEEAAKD

[6] = Growth inhibition of human WI38 cells after 96 hrs by sulphorhodamine B assay; type: cell-based; details: WI-38 cells; method in brief: as §3
MCF7 [7] = assay: Growth inhibition of human MCF7 cells after 96 hrs by sulphorhodamine B assay; type: functional; details: MCF7, 96 h; method in brief: as §3
Histone deacetylase 1 = Histone deacetylase 1 (Homo sapiens, UniProt Q13547); assay: Inhibition of HDAC1 in human MCF7 cells assessed as up-regulation of acetylated histone H3 protein level at 5 uM after 24 hrs by Western blot analysis; type: cell-based; method in brief: as §1
Chain of Histone deacetylase 1 (Q13547 whole entry): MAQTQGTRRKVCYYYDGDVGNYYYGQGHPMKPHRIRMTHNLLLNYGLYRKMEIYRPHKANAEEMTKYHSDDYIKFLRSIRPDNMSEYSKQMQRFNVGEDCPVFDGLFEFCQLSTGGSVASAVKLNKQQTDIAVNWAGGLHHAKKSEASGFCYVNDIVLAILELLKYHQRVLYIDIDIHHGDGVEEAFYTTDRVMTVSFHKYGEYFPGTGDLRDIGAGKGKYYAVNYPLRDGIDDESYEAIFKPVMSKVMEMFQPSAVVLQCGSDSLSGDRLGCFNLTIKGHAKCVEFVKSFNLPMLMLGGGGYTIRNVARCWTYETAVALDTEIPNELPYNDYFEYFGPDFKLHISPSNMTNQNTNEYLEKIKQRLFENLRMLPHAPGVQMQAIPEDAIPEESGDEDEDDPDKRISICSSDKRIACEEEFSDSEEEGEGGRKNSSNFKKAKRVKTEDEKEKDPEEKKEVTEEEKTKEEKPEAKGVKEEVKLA

[8] = Inhibition of HDAC in cell extract based assay

For `O=C(NCCSSCCNC(=O)/C(Cc1ccc(O)c(Br)c1)=N/O)/C(Cc1ccc(O)c(Br)c1)=N/O` [PSAMMAPLIN A], the inhibition (MCF7 [1]) was “Active”, the inhibition [2] was “inactive” and the inhibition (Bacteria [3]) was “Active”. The GI50 (A549) was 7500 nM, the inhibition (Bacteria [4]) was “Active” and the IC50 [5] was 18.6 nM. The GI50 at 96 h [6] was 3440 nM, the GI50 (MCF7 [7]) was 1270 nM and the inhibition (Histone deacetylase 1) was “Active”. For the same molecule, the IC50 [8] was 4.2 nM.
